Square brackets hold non-standard residues; d marks the D form. Peptide text beside a SMILES is read from it. * marks the point of attachment. Fumaroyl(AlaGlyPheOH) = C[C@H](NC(=O)/C=C/C(=O)*)C(=O)NCC(=O)N[C@@H](Cc1ccccc1)C(=O)O; Fumaroyl(GlyGlyPheOH) = O=C(/C=C/C(=O)*)NCC(=O)NCC(=O)N[C@@H](Cc1ccccc1)C(=O)O; Chg = N[C@H](C(=O)O)C1CCCCC1; Dap = NC[C@H](N)C(=O)O
Tests used:
[1] = target: Rhodesain (Trypanosoma brucei rhodesiense) (UniProt Q95PM0); assay: Inhibition of Trypanosoma brucei rhodesiense recombinant rhodesain at 100 uM
Summary of the method: (§1)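 Single-point screen at 100 μM inhibitor (final). Recombinant enzyme in 50 mM acetate pH 5.5, 5 mM EDTA, 200 mM NaCl, 5 mM DTT, 10% DMSO final; Cbz-Phe-Arg-AMC 40 μM (or Cbz-Leu-Arg-AMC 25 μM) hydrolysis followed by fluorescence (ex 380/em 460 nm). % inhibition = 100(1 − vi/vc) from progress-curve slopes vs DMSO control; at least two independent assays.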

[2] = Inhibition of Plasmodium falciparum falcipain-2 after 12 hrs by fluorescence spectroscopy-based on-bead assay; set-up: concentration or dose not given beside the values; conditions: concentration not given here
Summary of the method: (§2)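 Library members on resin (PEGA, theoretical loading 0.40 mmol/g; added as DMSO suspension, 0.64 mM final inhibitor) preincubated with enzyme 12 h, then Cbz-Phe-Arg-AMC 40 μM added; AMC release followed by fluorescence (ex 380/em 460 nm). Kinetics compared with inhibitor-free amino-PEGA resin.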

[3] = test system: Plasmodium falciparum; assay: Inhibition of Plasmodium falciparum recombinant falcipain-2 expressed in Escherichia coli at 100 uM after 20 min by spectrofluorometry; summary of the method: as §1
[4] = target: Rhodesain (Trypanosoma brucei rhodesiense) (UniProt Q95PM0); assay: Inhibition of Trypanosoma brucei rhodesiense rhodesain after 12 hrs by fluorescence spectroscopy-based on-bead assay; set-up: concentration or dose not given beside the values; conditions: concentration not given here; summary of the method: as §2
[5] = target: Cathepsin B (Homo sapiens, UniProt P07858); assay: Inhibition of human liver cathepsin B at 100 uM
[6] = Inhibition of Plasmodium falciparum recombinant falcipain-2 expressed in Escherichia coli after 20 min using Cbz-Phe-Arg-AMC as substrate by spectrofluorometry; conditions: in the assay text read “over 5-10 min” for “after 20 min”
Summary of the method: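 Continuous assay without preincubation. Recombinant falcipain-2 in 50 mM acetate pH 5.5, 5 mM EDTA, 200 mM NaCl, 5 mM DTT, 10% DMSO final; Cbz-Phe-Arg-AMC (40 μM, Km 21.5 μM) or Cbz-Leu-Arg-AMC (25 μM, Km 8.4 μM). Fluorescence monitored 5-10 min at 0.1-80 μM inhibitor. Ki from Dixon plot, corrected to zero substrate; at least two independent assays.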

[7] = test system: Plasmodium falciparum; assay: Antiplasmodial activity against Plasmodium falciparum FCBR by fluorometric method; type: functional, organism-based, FCBR/Columbia
[8] = target: Rhodesain (Trypanosoma brucei rhodesiense, UniProt Q95PM0); assay: Inhibition of Trypanosoma brucei rhodesiense recombinant rhodesain
Rhodesain, sequence (Q95PM0 whole entry): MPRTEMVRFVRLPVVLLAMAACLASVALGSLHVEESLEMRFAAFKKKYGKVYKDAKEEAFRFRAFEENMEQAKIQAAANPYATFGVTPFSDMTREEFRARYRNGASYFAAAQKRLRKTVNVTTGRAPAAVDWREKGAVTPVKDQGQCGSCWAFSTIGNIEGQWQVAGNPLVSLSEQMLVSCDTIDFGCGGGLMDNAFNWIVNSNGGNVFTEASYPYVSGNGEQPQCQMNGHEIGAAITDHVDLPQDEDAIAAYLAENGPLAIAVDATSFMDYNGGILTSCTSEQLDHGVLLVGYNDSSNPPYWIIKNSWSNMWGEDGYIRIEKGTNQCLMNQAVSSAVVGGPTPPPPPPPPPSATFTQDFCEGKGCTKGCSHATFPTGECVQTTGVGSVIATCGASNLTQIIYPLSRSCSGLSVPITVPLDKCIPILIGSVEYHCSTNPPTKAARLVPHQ

Rhodesain (Trypanosoma brucei rhodesiense), sequence (Q95PM0 1-450): as the sequence (Q95PM0 whole entry) above

Compound	inhibition [1]	inhibition [2]	inhibition [4]	further results
Cc1ccc(C(=O)Nc2ccc(S(=O)(=O)O)c3cc(S(=O)(=O)O)cc(S(=O)(=O)O)c23)cc1NC(=O)c1cccc(NC(=O)Nc2cccc(C(=O)Nc3cc(C(=O)Nc4ccc(S(=O)(=O)O)c5cc(S(=O)(=O)O)cc(S(=O)(=O)O)c45)ccc3C)c2)c1	32%	–	–	–
CC(C)C[C@H](NC(=O)[C@H](CCC(N)=O)NC(=O)/C=C/C(=O)N[C@@H](C)C(=O)NCC(=O)N[C@@H](Cc1ccccc1)C(=O)O)C(=O)N[C@H](C(=O)N[C@H](C(N)=O)C(C)C)C(C)C (HELM PEPTIDE1{[C[C@H](NC(=O)/C=C/C(=O)[*:2])C(=O)NCC(=O)N[C@@H](Cc1ccccc1)C(=O)O].Q.L.V.V.[am]}$$$$V2.0)	37%	48%	64%	inhibition [3]: 45%; inhibition [5]: 23%
CC(C)C[C@H](NC(=O)[C@H](Cc1ccccc1)NC(=O)[C@H](CC(N)=O)NC(=O)/C=C/C(=O)NCC(=O)NCC(=O)N[C@@H](Cc1ccccc1)C(=O)O)C(=O)N[C@H](C(N)=O)C(C)C (HELM PEPTIDE1{[O=C(/C=C/C(=O)[*:2])NCC(=O)NCC(=O)N[C@@H](Cc1ccccc1)C(=O)O].N.F.L.V.[am]}$$$$V2.0)	6%	70%	61%	inhibition [3]: 49%; inhibition [5]: 24%
CC(C)C[C@H](NC(=O)[C@H](CC(N)=O)NC(=O)/C=C/C(=O)NCC(=O)NCC(=O)N[C@@H](Cc1ccccc1)C(=O)O)C(=O)N[C@@H](C)C(=O)N[C@H](C(N)=O)C(C)C (HELM PEPTIDE1{[O=C(/C=C/C(=O)[*:2])NCC(=O)NCC(=O)N[C@@H](Cc1ccccc1)C(=O)O].N.L.A.V.[am]}$$$$V2.0)	8%	41%	24%	inhibition [3]: 33%; Ki [6]: 67.5 µM; inhibition [5]: 17%
CC(C)C[C@H](NC(=O)[C@H](CC(N)=O)NC(=O)/C=C/C(=O)NCC(=O)NCC(=O)N[C@@H](Cc1ccccc1)C(=O)O)C(=O)N[C@@H](CC(C)C)C(=O)N[C@H](C(N)=O)C(C)C (HELM PEPTIDE1{[O=C(/C=C/C(=O)[*:2])NCC(=O)NCC(=O)N[C@@H](Cc1ccccc1)C(=O)O].N.L.L.V.[am]}$$$$V2.0)	63%	70%	71%	inhibition [3]: 92%; Ki [6]: 10.1 µM; IC50 ([7]; Plasmodium falciparum, FCBR/Columbia, read-out: IC50): 74 µM; Ki [8]: 2.7 µM; inhibition [5]: 21%
CC(C)C[C@H](NC(=O)[C@@H](NC(=O)[C@H](CC(N)=O)NC(=O)/C=C/C(=O)NCC(=O)NCC(=O)N[C@@H](Cc1ccccc1)C(=O)O)c1ccccc1)C(=O)N[C@H](C(N)=O)C(C)C (HELM PEPTIDE1{[O=C(/C=C/C(=O)[*:2])NCC(=O)NCC(=O)N[C@@H](Cc1ccccc1)C(=O)O].N.[Phg].L.V.[am]}$$$$V2.0)	26%	51%	50%	inhibition [3]: 76%; Ki [6]: 21.3 µM; IC50 [7]: Not Active; inhibition [5]: 13%
CC[C@H](C)[C@H](NC(=O)[C@H](CNC(C)=O)NC(=O)/C=C/C(=O)NCC(=O)NCC(=O)N[C@@H](Cc1ccccc1)C(=O)O)C(=O)N[C@@H](C)C(=O)N[C@H](C(N)=O)C(C)C (HELM PEPTIDE1{[O=C(/C=C/C(=O)[*:2])NCC(=O)NCC(=O)N[C@@H](Cc1ccccc1)C(=O)O].[O=C([C@H](CN[*:3])N[*:1])[*:2]].I.A.V.[am]}|PEPTIDE2{[ac]}$PEPTIDE1,PEPTIDE2,2:R3-1:R2$$$V2.0)	–	29%	29%	–
CC[C@H](C)[C@H](NC(=O)[C@H](CNC(C)=O)NC(=O)/C=C/C(=O)NCC(=O)NCC(=O)N[C@@H](Cc1ccccc1)C(=O)O)C(=O)N[C@@H](CC(C)C)C(=O)N[C@H](C(N)=O)C(C)C (HELM PEPTIDE1{[O=C(/C=C/C(=O)[*:2])NCC(=O)NCC(=O)N[C@@H](Cc1ccccc1)C(=O)O].[O=C([C@H](CN[*:3])N[*:1])[*:2]].I.L.V.[am]}|PEPTIDE2{[ac]}$PEPTIDE1,PEPTIDE2,2:R3-1:R2$$$V2.0)	–	33%	60%	–
CC[C@H](C)[C@H](NC(=O)[C@H](CNC(C)=O)NC(=O)/C=C/C(=O)NCC(=O)NCC(=O)N[C@@H](Cc1ccccc1)C(=O)O)C(=O)N[C@H](C(=O)N[C@H](C(N)=O)C(C)C)C(C)C (HELM PEPTIDE1{[O=C(/C=C/C(=O)[*:2])NCC(=O)NCC(=O)N[C@@H](Cc1ccccc1)C(=O)O].[O=C([C@H](CN[*:3])N[*:1])[*:2]].I.V.V.[am]}|PEPTIDE2{[ac]}$PEPTIDE1,PEPTIDE2,2:R3-1:R2$$$V2.0)	–	28%	41%	–
CC(=O)NC[C@H](NC(=O)/C=C/C(=O)NCC(=O)NCC(=O)N[C@@H](Cc1ccccc1)C(=O)O)C(=O)N[C@@H](CC(C)C)C(=O)N[C@H](C(=O)N[C@H](C(N)=O)C(C)C)C(C)C (HELM PEPTIDE1{[O=C(/C=C/C(=O)[*:2])NCC(=O)NCC(=O)N[C@@H](Cc1ccccc1)C(=O)O].[O=C([C@H](CN[*:3])N[*:1])[*:2]].L.V.V.[am]}|PEPTIDE2{[ac]}$PEPTIDE1,PEPTIDE2,2:R3-1:R2$$$V2.0)	–	41%	54%	–
CC(=O)NC[C@H](NC(=O)/C=C/C(=O)NCC(=O)NCC(=O)N[C@@H](Cc1ccccc1)C(=O)O)C(=O)N[C@H](C(=O)N[C@@H](C)C(=O)N[C@H](C(N)=O)C(C)C)c1ccccc1 (HELM PEPTIDE1{[O=C(/C=C/C(=O)[*:2])NCC(=O)NCC(=O)N[C@@H](Cc1ccccc1)C(=O)O].[O=C([C@H](CN[*:3])N[*:1])[*:2]].[Phg].A.V.[am]}|PEPTIDE2{[ac]}$PEPTIDE1,PEPTIDE2,2:R3-1:R2$$$V2.0)	–	37%	36%	–
CC(=O)NC[C@H](NC(=O)/C=C/C(=O)NCC(=O)NCC(=O)N[C@@H](Cc1ccccc1)C(=O)O)C(=O)N[C@H](C(=O)N[C@@H](CC(C)C)C(=O)N[C@H](C(N)=O)C(C)C)c1ccccc1 (HELM PEPTIDE1{[O=C(/C=C/C(=O)[*:2])NCC(=O)NCC(=O)N[C@@H](Cc1ccccc1)C(=O)O].[O=C([C@H](CN[*:3])N[*:1])[*:2]].[Phg].L.V.[am]}|PEPTIDE2{[ac]}$PEPTIDE1,PEPTIDE2,2:R3-1:R2$$$V2.0)	–	38%	66%	–
CC(=O)NC[C@H](NC(=O)/C=C/C(=O)NCC(=O)NCC(=O)N[C@@H](Cc1ccccc1)C(=O)O)C(=O)N[C@H](C(=O)N[C@H](C(=O)N[C@H](C(N)=O)C(C)C)C(C)C)c1ccccc1 (HELM PEPTIDE1{[O=C(/C=C/C(=O)[*:2])NCC(=O)NCC(=O)N[C@@H](Cc1ccccc1)C(=O)O].[O=C([C@H](CN[*:3])N[*:1])[*:2]].[Phg].V.V.[am]}|PEPTIDE2{[ac]}$PEPTIDE1,PEPTIDE2,2:R3-1:R2$$$V2.0)	–	25%	40%	–
CC(=O)NC[C@H](NC(=O)/C=C/C(=O)N[C@@H](C)C(=O)NCC(=O)N[C@@H](Cc1ccccc1)C(=O)O)C(=O)N[C@H](C(=O)N[C@@H](C)C(=O)N[C@H](C(N)=O)C(C)C)C1CCCCC1 ({Fumaroyl(AlaGlyPheOH)}-[Dap](Ac)[Chg]AV-NH2)	–	35%	29%	–
CC(=O)NC[C@H](NC(=O)/C=C/C(=O)N[C@@H](C)C(=O)NCC(=O)N[C@@H](Cc1ccccc1)C(=O)O)C(=O)N[C@H](C(=O)N[C@@H](CC(C)C)C(=O)N[C@H](C(N)=O)C(C)C)C1CCCCC1 ({Fumaroyl(AlaGlyPheOH)}-[Dap](Ac)[Chg]LV-NH2)	–	56%	51%	–
CC(=O)NC[C@H](NC(=O)/C=C/C(=O)N[C@@H](C)C(=O)NCC(=O)N[C@@H](Cc1ccccc1)C(=O)O)C(=O)N[C@H](C(=O)N[C@H](C(=O)N[C@H](C(N)=O)C(C)C)C(C)C)C1CCCCC1 ({Fumaroyl(AlaGlyPheOH)}-[Dap](Ac)[Chg]VV-NH2)	–	40%	46%	–
CC(=O)NC[C@H](NC(=O)/C=C/C(=O)NCC(=O)NCC(=O)N[C@@H](Cc1ccccc1)C(=O)O)C(=O)N[C@H](C(=O)N[C@@H](CC(C)C)C(=O)N[C@H](C(N)=O)C(C)C)C1CCCCC1 ({Fumaroyl(GlyGlyPheOH)}-[Dap](Ac)[Chg]LV-NH2)	–	26%	75%	–
CC(=O)NC[C@H](NC(=O)/C=C/C(=O)NCC(=O)NCC(=O)N[C@@H](Cc1ccccc1)C(=O)O)C(=O)N[C@H](C(=O)N[C@H](C(=O)N[C@H](C(N)=O)C(C)C)C(C)C)C1CCCCC1 ({Fumaroyl(GlyGlyPheOH)}-[Dap](Ac)[Chg]VV-NH2)	–	52%	52%	–
